The text below walks through data of ChEMBL document CHEMBL1135061, “Synthesis, hydrolytic activation and cytotoxicity of etoposide prodrugs” (Bioorg Med Chem Lett, 2002).

Data set [1] deals with A2780. Briefly: Tested for cytotoxicity against Ovarian carcinoma parental type A2780 cell line expressing MDR-1 (-) gene. Format: functional, cell-based. Conditions: Homo sapiens. In outline: (§1)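 XTT assay; 10,000 tumor cells/well preincubated 24 h at 37 °C, 5% CO2, then drug added directly from DMSO stocks over 100 fM to […] range. After 72 h XTT added, 4 h further incubation, OD read at 450 nm. IC50 (50% growth inhibition) derived from viability–dilution plots of duplicate runs.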

Data set [2] in a line: Tested for half life period at 37 degree Celsius in PBS buffer at 11.8 pH containing porcine liver esterase. The data set is classed as ADME, Sus scrofa. Conditions: pig, pH 11.8. In outline:
(§2)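 Drug at 37 °C in acetonitrile–aqueous buffer (20/80 vol%) at set pH, in human serum, or with pig liver carboxylic ester hydrolase. Serum samples pre-separated on C18 cartridges. Aliquots mixed 1:1 with acetonitrile, centrifuged, supernatant analysed by HPLC peak areas. First-order log conversion–time plots; k_obs and t1/2 from slopes; mean ± SD.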

A short description of data set [3]: Tested for half life period at 37 degree Celsius in PBS buffer at 7.3 pH containing porcine liver esterase. The data set is classed as ADME, Sus scrofa. As to conditions: pig, pH 7.3. In outline: as §2
Data set [4] is described as follows: Tested for half life period at 37 degree Celsius in PBS buffer at 7.3 pH in containing porcine liver esterase. The data set is classed as ADME, Sus scrofa. Conditions: pig, pH 7.3. In outline:
as §2

In data set [5] the test system is ADR5000 cell line. Briefly: Tested for cytotoxicity against Doxo resistant A2780 type ADR5000 cell line expressing MDR-1 (++) gene. Format: functional, cell-based. As to conditions: Homo sapiens. Summed up:
as §1

Data set [6] has as its system HT-29. Briefly: Tested for cytotoxicity against Colon carcinoma type HT-29 cell line expressing MDR-1 (-) gene. Format: functional, cell-based. Conditions: Homo sapiens. Summed up:
as §1

The target of data set [7] is T1, S-formylglutathione hydrolase (Sus scrofa) (UniProt Q9GJT2).
T1 sequence (whole entry): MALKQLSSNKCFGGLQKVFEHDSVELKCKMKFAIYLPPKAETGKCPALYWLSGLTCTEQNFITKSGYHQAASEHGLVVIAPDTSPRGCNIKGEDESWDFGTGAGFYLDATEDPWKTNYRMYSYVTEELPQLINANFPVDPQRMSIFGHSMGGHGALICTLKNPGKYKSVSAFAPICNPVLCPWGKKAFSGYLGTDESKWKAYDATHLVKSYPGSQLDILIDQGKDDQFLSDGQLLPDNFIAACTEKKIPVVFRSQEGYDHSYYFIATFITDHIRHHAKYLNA
Briefly: Tested for rate constant at 37 degree Celsius in PBS buffer at 11.8 pH containing porcine liver esterase expressed in 10 e-3 min e-1. Summed up: as §2

For data set [8], the system named is SW480. Nature of the data set: Tested for cytotoxicity against Colon adenocarcinoma resistant type SW480 cell line expressing MDR-1 (+) gene; ~50% cells affected by drug. Conditions: Homo sapiens. Format: functional, cell-based. In outline:
as §1

In data set [9] the test system is VCR100. Briefly: Tested for cytotoxicity against T-lymphoblastoide VC resistant type VCR 100 cell line expressing MDR-1 (+) gene. Format: functional, cell-based, Homo sapiens. In outline:
as §1

Data set [10] has as its system MOVP-3. Briefly: Tested for cytotoxicity against VP 16 resistant Molt3 type MOVP-3 cell line expressing MDR-1 (++) gene. The data set is classed as functional, cell-based. As to conditions: Homo sapiens. In outline: as §1
The subject of data set [11] is MOLT-3. Briefly: Tested for cytotoxicity against parental T-cell leukemia type Molt 3 cell line expressing MDR-1 (-) gene. The data set is classed as functional, cell-based. Conditions: Homo sapiens. Summed up:
as §1

In data set [12] the test system is HT-29. Nature of the data set: Tested for cytotoxicity against Colon carcinoma type HT-29 cell line expressing MDR-1 (-) gene; 35% of cells were affected. The data set is classed as functional, cell-based. As to conditions: Homo sapiens. Summed up:
as §1

Data set [13] in a line: Tested for half life period at 37 degree Celsius in PBS buffer at 10.5 pH containing human serum esterase. Format: ADME. Conditions: pH 10.5. Summed up:
as §2

The nature of data set [14]: Tested for half life period at 37 degree Centigrade in PBS buffer at 7.3 pH containing human serum esterase. Conditions: pH 7.3. The data set is classed as ADME. In outline:
as §2

A short description of data set [15]: Tested for half life period at 37 degree Celsius in PBS buffer at 8.0 pH containing human serum esterase. Conditions: pH 8. The data set is classed as ADME. Summed up: as §2
Data set [16] in a line: Tested for half life period at 37 degree Celsius in PBS buffer at 8.8 pH containing human serum esterase. Format: ADME. As to conditions: pH 8.8. Summed up: as §2
In data set [17] the target is Cholinesterase (Homo sapiens) (UniProt P06276). Briefly: Tested for rate constant at 37 degree Celsius in PBS buffer at 7.3 pH in human serum containing porcine liver esterase expressed in 10 e-3 min e-1. The data set is classed as cell-free. Summed up:
(§3)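 Prodrug dissolved at 37 °C in 20/80 vol% acetonitrile–aqueous PBS at the stated pH, in human serum, or with pig liver carboxylic ester hydrolase. Serum samples were pre-cleaned on C18 cartridges. Aliquots were quenched with an equal volume of acetonitrile and centrifuged, and the supernatant was analysed by HPLC peak area. k_obs was taken from the slope of first-order log conversion–time plots and reported as mean ± SD.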

For data set [18] the target is unchanged. Nature of the data set: Tested for rate constant at 37 degree Celsius in PBS buffer at 8.0 pH containing human serum esterase expressed in 10 e-3 min e-1. Summed up:
as §3

Data set [19] has the same target. Briefly: Tested for rate constant at 37 degree Celsius in PBS buffer at 8.8 pH containing human serum esterase expressed in 10 e-3 min e-1. In outline:
as §3

Data set [20] has the same target. Briefly: Tested for rate constant at 37 degree Celsius in PBS buffer at 10.5 pH containing human serum esterase expressed in 10 e-3 min e-1. In outline: as §3

Cholinesterase (Homo sapiens), sequence (P06276 whole entry): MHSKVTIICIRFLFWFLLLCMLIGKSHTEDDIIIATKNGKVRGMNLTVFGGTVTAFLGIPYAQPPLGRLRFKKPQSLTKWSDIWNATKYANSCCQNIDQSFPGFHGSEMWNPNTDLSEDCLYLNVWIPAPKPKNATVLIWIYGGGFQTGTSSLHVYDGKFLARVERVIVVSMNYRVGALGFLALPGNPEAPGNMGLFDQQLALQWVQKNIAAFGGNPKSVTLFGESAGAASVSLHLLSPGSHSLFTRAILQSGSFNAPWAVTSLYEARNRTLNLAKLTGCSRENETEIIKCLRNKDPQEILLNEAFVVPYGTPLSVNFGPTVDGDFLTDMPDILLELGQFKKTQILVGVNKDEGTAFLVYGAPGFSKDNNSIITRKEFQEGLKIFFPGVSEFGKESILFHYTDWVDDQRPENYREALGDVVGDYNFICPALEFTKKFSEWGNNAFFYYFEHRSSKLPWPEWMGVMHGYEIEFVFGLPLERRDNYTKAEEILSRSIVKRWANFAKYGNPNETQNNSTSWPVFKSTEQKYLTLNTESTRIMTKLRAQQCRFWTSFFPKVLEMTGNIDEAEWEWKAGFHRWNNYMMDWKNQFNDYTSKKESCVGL

As usually defined, the IC50 is the midpoint of a concentration-inhibition curve. For orientation: half-life means the time in which the quantity being followed falls by half. Regarding `COc1cc([C@@H]2c3cc4c(cc3C(O[C@@H]3O[C@H]5CO[C@@H](C)O[C@H]5[C@H](O)[C@@H]3O)C3COC(=O)[C@@H]32)OCO4)cc(OC)c1OC(=O)OCC1COC(C)(C)O1` (stereo partly drawn), the IC50 in data set [1] stood at 90 nM; in [5], 6500 nM; in data set [6], 3.5 nM; in [8] it was 110 nM; in data set [9], 3200 nM; in [10], 12 nM. The IC50 in data set [11] came out at 10 nM. Also, the half-life is 1.39 h in data set [2], 0.236 h in data set [3] and 12.5 h in [4]. The compound further displayed a K obs in data set [7] of 8.33.
Regarding `COc1cc([C@@H]2c3cc4c(cc3[C@@H](O[C@@H]3O[C@@H]5CO[C@@H](C)O[C@H]5[C@H](O)[C@H]3O)[C@H]3COC(=O)[C@H]23)OCO4)cc(OC)c1O` [ETOPOSIDE], the 50% inhibitory concentration (IC50) in [1] turned out to be 65000 nM; in data set [5], 100000 nM; in data set [12], 10000 nM; in data set [8] it was 50000 nM; in [9], 15500 nM; in data set [10], 7550 nM. Also, in [11], the IC50 worked out at 65 nM.
As to `COc1cc([C@@H]2c3cc4c(cc3C(O[C@@H]3O[C@H]5CO[C@@H](C)O[C@H]5[C@H](O)[C@@H]3O)C3COC(=O)[C@@H]32)OCO4)cc(OC)c1OC(=O)OCC(O)CO` (stereo partly drawn), the half-life in [13] worked out at 6.93 min; in data set [14], 0.934 h; in [15] it was 3.61 h; in [16] it was 1.62 h. Besides, the IC50 in data set [1] was 580 nM; in data set [5] it was 38000 nM; in data set [6] it was 5.7 nM; in data set [8] it was 110 nM; in data set [9], 7600 nM; in [10], 50 nM. Further, the 50% inhibitory concentration (IC50) in [11] worked out at 35 nM. For the same compound, the K obs came out at 12.4 in [17], 3.2 in data set [18], 7.14 in [19] and 100 in [20].
